# Measurements reported in ChEMBL document CHEMBL1649207, “Role of porins in the susceptibility of Mycobacterium smegmatis and Mycobacterium chelonae to aldehyde-based disinfectants and drugs” (2009).
# The source made the active and inactive calls. No cut-off for these calls is given here.
# What was measured:
# Mycobacteroides chelonae [1] = test: Antimicrobial activity against Mycobacterium chelonae ATCC 35752 by resazurine microtiter assay; type: functional
# How it was run: (§1)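 Colorimetric resazurin microtiter MIC assay in 7H9-oleic acid-albumin-dextrose-catalase broth at 30°C, with well-dispersed bacteria. Growth was also checked by visual scanning to confirm the readings. At least three repeats on independent culture batches.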
# Mycobacteroides chelonae [2] = test: Antimicrobial activity against Mycobacterium chelonae 9917 harboring pZS01 carrying mspA gene by resazurine microtiter assay; type: functional
# Mycobacteroides chelonae [3] = test: Antimicrobial activity against Mycobacterium chelonae ATCC 35752 harboring pZS01 carrying mspA gene by resazurine microtiter assay; type: functional
# Mycobacteroides chelonae [4] = test: Antimicrobial activity against Mycobacterium chelonae 9917 by resazurine microtiter assay; type: functional; how it was run: as §1
# [5] = system: Mycolicibacterium smegmatis; test: Antimicrobial activity against Mycobacterium smegmatis str. MC2 155 deficient in production of lipomannan and lipoarabinomannan; type: functional, organism-based
# [6] = system: Mycolicibacterium smegmatis; test: Antimicrobial activity against Mycobacterium smegmatis str. MC2 155 deficient in mycothiol biosynthesis; type: functional, organism-based
# [7] = system: Mycolicibacterium smegmatis; test: Antimicrobial activity against Mycobacterium smegmatis str. MC2 155 deficient in glycopeptidolipid biosynthesis; type: functional, organism-based
# [8] = system: Mycolicibacterium smegmatis; test: Antimicrobial activity against MspA- and MspC-deficient Mycobacterium smegmatis str. MC2 155; type: functional, organism-based
# [9] = system: Mycolicibacterium smegmatis; test: Antimicrobial activity against MspA-deficient Mycobacterium smegmatis str. MC2 155; type: functional, organism-based
# [10] = system: Mycolicibacterium smegmatis; test: Antimicrobial activity against Mycobacterium smegmatis str. MC2 155 deficient in production of polar phosphatidylinositol mannoside; type: functional, organism-based
# [11] = system: Mycolicibacterium smegmatis; test: Antimicrobial activity against Mycobacterium smegmatis str. MC2 155 harboring embB mutant gene; type: functional, organism-based
# [12] = system: Mycolicibacterium smegmatis; test: Antimicrobial activity against Mycobacterium smegmatis str. MC2 155 deficient in production of lipomannan and produces truncated lipoarabinomannan; type: functional, organism-based
# [13] = system: Mycolicibacterium smegmatis; test: Antimicrobial activity against Mycobacterium smegmatis str. MC2 155 harboring embA mutant gene; type: functional, organism-based
# [14] = system: Mycolicibacterium smegmatis; test: Antimicrobial activity against Lsr2-deficient Mycobacterium smegmatis str. MC2 155; type: functional, organism-based
# [15] = Mycobacteroides chelonae, 9917, Urine
compound,measurement,setting,value
CC[C@H]1OC(=O)[C@H](C)[C@@H](O[C@H]2C[C@@](C)(OC)[C@@H](O)[C@H](C)O2)[C@H](C)[C@@H](O[C@@H]2O[C@H](C)C[C@H](N(C)C)[C@H]2O)[C@](C)(O)C[C@@H](C)C(=O)[C@H](C)[C@@H](O)[C@]1(C)O [ERYTHROMYCIN],MIC,Mycobacteroides chelonae [1],20 µg/mL
same,MIC,Mycobacteroides chelonae [2]; [15],1 µg/mL
same,MIC,"Mycobacteroides chelonae [3]; ATCC 35752, Urine",0.25 µg/mL
same,MIC,Mycobacteroides chelonae [4],500 µg/mL
NC(=O)c1cnccn1 [PYRAZINAMIDE],MIC,Mycobacteroides chelonae [1],> 500 µg/mL
same,MIC,Mycobacteroides chelonae [4],> 500 µg/mL
CC[C@@H](CO)NCCN[C@@H](CC)CO [ETHAMBUTOL],MIC,Mycobacteroides chelonae [1],> 500 µg/mL
same,MIC,Mycobacteroides chelonae [2]; [15],250 µg/mL
same,MIC,"Mycobacteroides chelonae [3]; ATCC 35752, Urine",25 µg/mL
same,MIC,Mycobacteroides chelonae [4],> 500 µg/mL
CC(=O)NC[C@H]1CN(c2ccc(N3CCOCC3)c(F)c2)C(=O)O1 [LINEZOLID],MIC,Mycobacteroides chelonae [1],25 µg/mL
same,MIC,Mycobacteroides chelonae [2]; [15],1 µg/mL
same,MIC,"Mycobacteroides chelonae [3]; ATCC 35752, Urine",5 µg/mL
same,MIC,Mycobacteroides chelonae [4],100 µg/mL
GENTAMICIN,MIC,Mycobacteroides chelonae [1],7.5 µg/mL
same,MIC,Mycobacteroides chelonae [2]; Urine,20 µg/mL
same,MIC,Mycobacteroides chelonae [3]; Urine,7.5 µg/mL
same,MIC,Mycobacteroides chelonae [4],15 µg/mL
CCn1cc(C(=O)O)c(=O)c2cc(F)c(N3CCNCC3)cc21 [NORFLOXACIN],MIC,Mycobacteroides chelonae [1],5 µg/mL
same,MIC,Mycobacteroides chelonae [4],5 µg/mL
CCc1cc(C(N)=S)ccn1 [ETHIONAMIDE],MIC,Mycobacteroides chelonae [1],> 400 µg/mL
same,MIC,Mycobacteroides chelonae [2]; [15],50 µg/mL
same,MIC,"Mycobacteroides chelonae [3]; ATCC 35752, Urine",50 µg/mL
same,MIC,Mycobacteroides chelonae [4],> 400 µg/mL
CN[C@H](CC(C)C)C(=O)N[C@H]1C(=O)N[C@@H](CC(N)=O)C(=O)N[C@H]2C(=O)N[C@H]3C(=O)N[C@H](C(=O)N[C@H](C(=O)O)c4cc(O)cc(O)c4-c4cc3ccc4O)[C@H](O)c3ccc(c(Cl)c3)Oc3cc2cc(c3O[C@@H]2O[C@H](CO)[C@@H](O)[C@H](O)[C@H]2O[C@H]2C[C@](C)(N)[C@H](O)[C@H](C)O2)Oc2ccc(cc2Cl)[C@H]1O [VANCOMYCIN],MIC,Mycobacteroides chelonae [1],5 µg/mL
same,MIC,Mycobacteroides chelonae [2]; [15],25 µg/mL
same,MIC,"Mycobacteroides chelonae [3]; ATCC 35752, Urine",5 µg/mL
same,MIC,Mycobacteroides chelonae [4],> 500 µg/mL
CN[C@@H]1C[C@H](N)[C@@H](O)[C@H](O[C@H]2O[C@H](CO)[C@H](O)[C@@H]3O[C@@]4(O[C@@H]23)O[C@H]([C@H](N)CO)[C@H](O)[C@H](O)[C@H]4O)[C@H]1O [HYGROMYCIN],MIC,Mycobacteroides chelonae [1],> 500 µg/mL
same,MIC,Mycobacteroides chelonae [4],> 500 µg/mL
CC[C@H]1OC(=O)[C@H](C)[C@@H](O[C@H]2C[C@@](C)(OC)[C@@H](O)[C@H](C)O2)[C@H](C)[C@@H](O[C@@H]2O[C@H](C)C[C@H](N(C)C)[C@H]2O)[C@](C)(O)C[C@@H](C)CN(C)[C@H](C)[C@@H](O)[C@]1(C)O [AZITHROMYCIN],MIC,Mycobacteroides chelonae [1],500 µg/mL
same,MIC,Mycobacteroides chelonae [2]; [15],500 µg/mL
same,MIC,"Mycobacteroides chelonae [3]; ATCC 35752, Urine",500 µg/mL
same,MIC,Mycobacteroides chelonae [4],500 µg/mL
CC[C@H]1OC(=O)[C@H](C)[C@@H](O[C@H]2C[C@@](C)(OC)[C@@H](O)[C@H](C)O2)[C@H](C)[C@@H](O[C@@H]2O[C@H](C)C[C@H](N(C)C)[C@H]2O)[C@](C)(OC)C[C@@H](C)C(=O)[C@H](C)[C@@H](O)[C@]1(C)O [CLARITHROMYCIN],MIC,Mycobacteroides chelonae [1],25 µg/mL
same,MIC,Mycobacteroides chelonae [2]; [15],25 µg/mL
same,MIC,"Mycobacteroides chelonae [3]; ATCC 35752, Urine",50 µg/mL
same,MIC,Mycobacteroides chelonae [4],> 250 µg/mL
NNC(=O)c1ccncc1 [ISONIAZID],MIC,Mycobacteroides chelonae [1],> 400 µg/mL
same,MIC,Mycobacteroides chelonae [4],> 400 µg/mL
O=CCCCC=O,Activity,[5],inactive
same,Activity,[6],inactive
same,Activity,[7],inactive
same,Activity,[8],inactive
same,Activity,[9],inactive
same,Activity,[10],inactive
same,Activity,[11],Active
same,Activity,Mycobacteroides chelonae [2]; Urine,Active
same,Activity,Mycobacteroides chelonae [3]; Urine,Active
same,Activity,[12],Active
same,Activity,[13],Active
same,Activity,[14],inactive
CO[C@H]1/C=C/O[C@@]2(C)Oc3c(C)c(O)c4c(O)c(c(/C=N/N5CCN(C)CC5)c(O)c4c3C2=O)NC(=O)/C(C)=C\C=C\[C@H](C)[C@H](O)[C@@H](C)[C@@H](O)[C@@H](C)[C@H](OC(C)=O)[C@@H]1C [RIFAMPIN],MIC,Mycobacteroides chelonae [1],25 µg/mL
same,MIC,Mycobacteroides chelonae [2]; [15],100 µg/mL
same,MIC,"Mycobacteroides chelonae [3]; ATCC 35752, Urine",5 µg/mL
same,MIC,Mycobacteroides chelonae [4],> 500 µg/mL
O=C(N[C@H](CO)[C@H](O)c1ccc([N+](=O)[O-])cc1)C(Cl)Cl [CHLORAMPHENICOL],MIC,Mycobacteroides chelonae [1],> 500 µg/mL
same,MIC,Mycobacteroides chelonae [2]; [15],50 µg/mL
same,MIC,"Mycobacteroides chelonae [3]; ATCC 35752, Urine",50 µg/mL
same,MIC,Mycobacteroides chelonae [4],> 500 µg/mL
NC[C@H]1O[C@H](O[C@H]2[C@H](O)[C@@H](O[C@H]3O[C@H](CO)[C@@H](O)[C@H](N)[C@H]3O)[C@H](N)C[C@@H]2N)[C@H](N)C[C@@H]1O [TOBRAMYCIN],MIC,Mycobacteroides chelonae [1],25 µg/mL
same,MIC,Mycobacteroides chelonae [4],25 µg/mL
O=Cc1ccccc1C=O,Activity,Mycobacteroides chelonae [2]; Urine,Active
same,Activity,Mycobacteroides chelonae [3]; Urine,Active
NC[C@H]1O[C@H](O[C@H]2[C@H](O)[C@@H](O[C@H]3O[C@H](CO)[C@@H](O)[C@H](N)[C@H]3O)[C@H](N)C[C@@H]2N)[C@H](O)[C@@H](O)[C@@H]1O [KANAMYCIN],MIC,Mycobacteroides chelonae [1],50 µg/mL
same,MIC,Mycobacteroides chelonae [4],10 µg/mL
CN(C)[C@@H]1C(O)=C(C(N)=O)C(=O)[C@@]2(O)C(O)=C3C(=O)c4c(O)cccc4[C@@](C)(O)[C@H]3C[C@@H]12 [TETRACYCLINE],MIC,Mycobacteroides chelonae [1],50 µg/mL
same,MIC,Mycobacteroides chelonae [2]; [15],25 µg/mL
same,MIC,"Mycobacteroides chelonae [3]; ATCC 35752, Urine",5 µg/mL
same,MIC,Mycobacteroides chelonae [4],> 500 µg/mL
CN[C@@H]1[C@H](O[C@H]2[C@H](O[C@H]3[C@H](O)[C@@H](O)[C@H](N=C(N)N)[C@@H](O)[C@@H]3N=C(N)N)O[C@@H](C)[C@]2(O)C=O)O[C@@H](CO)[C@H](O)[C@H]1O [STREPTOMYCIN],MIC,Mycobacteroides chelonae [1],200 µg/mL
same,MIC,Mycobacteroides chelonae [2]; [15],10 µg/mL
same,MIC,"Mycobacteroides chelonae [3]; ATCC 35752, Urine",250 µg/mL
same,MIC,Mycobacteroides chelonae [4],10 µg/mL
O=C(O)c1cn(C2CC2)c2cc(N3CCNCC3)c(F)cc2c1=O [CIPROFLOXACIN],MIC,Mycobacteroides chelonae [1],1.5 µg/mL
same,MIC,Mycobacteroides chelonae [2]; [15],1 µg/mL
same,MIC,"Mycobacteroides chelonae [3]; ATCC 35752, Urine",2.5 µg/mL
same,MIC,Mycobacteroides chelonae [4],5 µg/mL
CC1(C)S[C@@H]2[C@H](NC(=O)[C@H](N)c3ccccc3)C(=O)N2[C@H]1C(=O)O [AMPICILLIN],MIC,Mycobacteroides chelonae [1],> 500 µg/mL
same,MIC,Mycobacteroides chelonae [4],> 500 µg/mL
